Tests used:
[1] = biological target: CYP2C9 (Homo sapiens, UniProt P11712); experiment: Inhibition of CYP2C9 (unknown origin) at 10 uM relative to control; assay type: ADME
Procedure, shortened: (§1)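 CYP isoenzyme inhibition is measured at 10 μM compound. Result is given as % inhibition.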

[2] = biological target: CYP2D6 (Homo sapiens, UniProt P10635); experiment: Inhibition of CYP2D6 (unknown origin) at 10 uM relative to control; assay type: ADME; procedure, shortened: as §1
[3] = biological target: T1, 5-hydroxytryptamine receptor 3A (Cavia porcellus) (UniProt O70212); settings: Ileum, filed as antagonist
T1 sequence (whole entry): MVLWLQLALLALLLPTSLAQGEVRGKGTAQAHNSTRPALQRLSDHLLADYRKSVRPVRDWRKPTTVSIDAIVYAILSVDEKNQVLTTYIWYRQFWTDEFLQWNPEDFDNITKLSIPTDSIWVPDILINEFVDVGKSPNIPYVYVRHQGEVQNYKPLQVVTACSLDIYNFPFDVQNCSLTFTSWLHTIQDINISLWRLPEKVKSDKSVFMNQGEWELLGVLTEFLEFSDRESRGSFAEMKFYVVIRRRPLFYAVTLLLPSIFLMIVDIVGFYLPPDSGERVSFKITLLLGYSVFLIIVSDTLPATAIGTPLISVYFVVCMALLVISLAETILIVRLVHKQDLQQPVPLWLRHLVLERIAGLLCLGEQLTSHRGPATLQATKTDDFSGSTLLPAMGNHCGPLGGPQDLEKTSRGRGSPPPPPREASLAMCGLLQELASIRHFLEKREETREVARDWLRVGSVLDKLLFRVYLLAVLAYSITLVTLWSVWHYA

Chain of CYP2C9 (P11712 whole entry): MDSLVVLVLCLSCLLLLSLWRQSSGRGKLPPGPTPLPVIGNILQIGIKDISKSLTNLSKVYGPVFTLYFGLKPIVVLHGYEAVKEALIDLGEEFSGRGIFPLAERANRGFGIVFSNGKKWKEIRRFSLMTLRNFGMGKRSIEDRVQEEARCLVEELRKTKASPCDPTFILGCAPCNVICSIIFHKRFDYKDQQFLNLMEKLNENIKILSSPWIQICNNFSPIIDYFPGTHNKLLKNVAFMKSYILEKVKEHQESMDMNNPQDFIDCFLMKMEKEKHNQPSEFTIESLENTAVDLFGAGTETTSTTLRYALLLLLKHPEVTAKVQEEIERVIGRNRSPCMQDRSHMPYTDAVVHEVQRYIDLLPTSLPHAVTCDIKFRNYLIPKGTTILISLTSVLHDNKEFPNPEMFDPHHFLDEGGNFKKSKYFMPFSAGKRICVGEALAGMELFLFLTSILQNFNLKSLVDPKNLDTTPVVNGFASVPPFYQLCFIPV
Chain of CYP2D6 (P10635 whole entry): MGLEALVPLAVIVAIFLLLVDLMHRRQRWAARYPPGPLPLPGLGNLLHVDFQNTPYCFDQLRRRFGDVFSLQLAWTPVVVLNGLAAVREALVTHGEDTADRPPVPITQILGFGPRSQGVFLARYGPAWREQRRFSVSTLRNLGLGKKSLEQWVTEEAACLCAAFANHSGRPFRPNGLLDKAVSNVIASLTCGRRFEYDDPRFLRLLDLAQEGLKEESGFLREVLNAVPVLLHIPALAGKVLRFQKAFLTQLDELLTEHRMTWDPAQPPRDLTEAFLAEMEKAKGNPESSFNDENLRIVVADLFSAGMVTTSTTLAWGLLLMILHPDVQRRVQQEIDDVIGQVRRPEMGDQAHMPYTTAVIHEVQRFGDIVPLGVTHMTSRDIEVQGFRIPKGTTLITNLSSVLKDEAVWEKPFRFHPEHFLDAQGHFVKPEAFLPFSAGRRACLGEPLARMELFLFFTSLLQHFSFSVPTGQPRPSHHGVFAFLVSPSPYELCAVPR

inhibition at 10 µM [1] [%] | inhibition at 10 µM [2] [%] | pD2 [3] | SMILES
< 25 | < 25 |  | O=S(=O)(c1cccc(F)c1)n1ccc2c(N3CCNCC3)nc3ccccc3c21
 |  | 6.43 | Cc1nccn1CC1CCc2c(c3ccccc3n2C)C1=O (stereo not drawn)

— ChEMBL document CHEMBL4842371 (J Med Chem, 2021)
